Numbering of substitutions follows the chain as printed. ≈ marks a conversion by molar mass, not a printed value. Calls of active or inactive are those of the source. The rule behind the calls is not given here.
How the values were obtained:
[1] = biological target: T1, Androgen receptor (Homo sapiens) (UniProt P10275); assay: Inhibition of AR (unknown origin) transfected in human PC3 cells assessed as receptor transactivation at 0.1 to 30 uM incubated for 24 hrs by dual luciferase reporter gene assay; type: cell-based
T1 sequence (whole entry): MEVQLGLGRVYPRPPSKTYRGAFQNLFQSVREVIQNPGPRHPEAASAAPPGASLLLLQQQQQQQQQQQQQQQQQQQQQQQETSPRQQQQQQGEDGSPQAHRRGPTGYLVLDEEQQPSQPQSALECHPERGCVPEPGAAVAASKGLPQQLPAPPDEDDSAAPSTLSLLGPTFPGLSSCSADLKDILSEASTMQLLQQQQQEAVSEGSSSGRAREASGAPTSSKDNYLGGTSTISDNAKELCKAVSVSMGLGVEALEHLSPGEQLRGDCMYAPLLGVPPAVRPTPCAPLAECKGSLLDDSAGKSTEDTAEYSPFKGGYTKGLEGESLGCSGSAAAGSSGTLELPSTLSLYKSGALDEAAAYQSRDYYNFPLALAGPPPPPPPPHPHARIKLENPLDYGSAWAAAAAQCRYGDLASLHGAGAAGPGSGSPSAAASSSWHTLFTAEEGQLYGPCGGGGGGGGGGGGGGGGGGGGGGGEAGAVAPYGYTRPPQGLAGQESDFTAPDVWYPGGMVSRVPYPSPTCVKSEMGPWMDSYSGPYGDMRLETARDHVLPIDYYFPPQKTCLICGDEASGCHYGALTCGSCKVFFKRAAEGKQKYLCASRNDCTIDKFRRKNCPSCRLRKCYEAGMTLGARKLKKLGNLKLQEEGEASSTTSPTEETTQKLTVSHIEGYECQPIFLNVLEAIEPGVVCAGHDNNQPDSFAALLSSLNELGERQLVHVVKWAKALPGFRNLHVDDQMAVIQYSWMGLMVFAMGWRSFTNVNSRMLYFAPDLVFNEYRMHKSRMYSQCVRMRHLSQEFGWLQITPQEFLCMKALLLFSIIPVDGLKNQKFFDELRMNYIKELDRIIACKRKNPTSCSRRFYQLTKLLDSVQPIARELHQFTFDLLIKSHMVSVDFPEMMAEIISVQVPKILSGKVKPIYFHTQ

[2] = biological target: Bromodomain-containing protein 4 (Homo sapiens) (UniProt O60885); assay: Inhibition of BRD4 (unknown origin) by alpha-screen assay
[3] = Solubility of compound in PBS incubated for 24 hrs by HPLC analysis; type: physicochemical
Summary of the method: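 Solubility determined in PBS at 25 ℃ by the saturation shake-flask method. Quantified against calibration curves.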

VCaP [4] = assay: Inhibition of AR protein expression in human VCaP cells at 10 to 30 uM incubated for 24 hrs by Western blot analysis; type: functional, cell-based
Summary of the method: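 LNCaP, VCaP and 22Rv1 cells grown in medium with 10% (v/v) FBS. Treated with compounds or DMSO for 24 h. AR-full and AR splice-variant protein then assessed by western blot.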

[5] = tested on: T2, Androgen receptor (Homo sapiens), P10275 [F877L]; assay: Inhibition of EGFP-tagged AR F876L mutant (unknown origin) transfected in human WPMY1 cells assessed as reduction in R1881-induced nuclear translocation of AR F876L at 20 uM incubated for 24 hrs by Hoechst 33342 staining based fluorescence microscopy; type: cell-based
T2 sequence (whole entry): T1 sequence (whole entry) with F877L
Summary of the method: (§1)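 WPMY-1 cells transfected with EGFP-tagged wt-AR or AR-F876L. Treated with vehicle or 20 µM compound, with or without 0.5 nM R1881, for 24 h. Nuclei labelled with Hoechst 33342 and AR localisation imaged by fluorescence.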

LNCaP [6] = assay: Inhibition of AR protein expression in human LNCAP cells at 20 uM incubated for 24 hrs by Western blot analysis; type: functional, cell-based
Summary of the method: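 LNCaP cells treated with 20 µM compound or DMSO for 24 h. AR-full protein detected by western blot with tubulin as loading control, then quantified by ImageJ grayscale analysis.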

VCaP [7] = assay: Antiproliferative activity against human VCaP expressing AR assessed as reduction in cell viability incubated for 6 days by CCK-8 assay; type: functional, cell-based; settings: 144 h
Summary of the method: (§2)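 Cell proliferation assay run on LNCaP/AR, VCaP, 22Rv1, PC-3 and L-02 cells, with PC-3 and L-02 serving as AR-independent toxicity controls. IC50 fitted in GraphPad Prism 5 as the mean of at least two experiments, each in duplicate. Deviations under 35%.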

[8] = biological target: T1, Androgen receptor (Homo sapiens); assay: Inhibition of EGFP-tagged AR (unknown origin) transfected in human WPMY1 cells assessed as reduction in R1881-induced nuclear translocation of AR at 20 uM incubated for 24 hrs by Hoechst 33342 staining based fluorescence microscopy; type: cell-based; summary of the method: as §1
[9] = Stability of compound in nutrient medium with fetal bovine serum and antibiotic incubated for 6 days by HPLC analysis; settings: 144 h
LNCaP [10] = assay: Antiproliferative activity against human LNCAP expressing AR assessed as reduction in cell viability incubated for 6 days by CCK-8 assay; type: functional, cell-based; settings: 144 h; summary of the method: as §2
PC-3 = assay: Cytotoxicity against human PC3 assessed as reduction in cell viability incubated for 6 days by CCK-8 assay; type: cell-based; settings: PC-3, 144 h; summary of the method: as §2
[11] = tested on: T2, Androgen receptor (Homo sapiens), P10275 [F877L]; assay: Inhibition of AR F876L mutant (unknown origin) transfected in human PC3 cells assessed as receptor transactivation at 0.1 to 30 uM incubated for 24 hrs by dual luciferase reporter gene assay; type: cell-based

Compound	inhibition [1]	inhibition [2]	solubility at 24 h [3] [µM]	inhibition (VCaP [4])	inhibition [5]	inhibition (LNCaP [6])	IC50 (VCaP [7]) [nM]	inhibition [8]	Stability [9]	IC50 (LNCaP [10]) [nM]	IC50 (PC-3) [nM]	inhibition [11]
C[C@@H](Cn1ccc(-c2ccc(C#N)c(Cl)c2)n1)Nc1cccc2ncccc12	Active	inactive	< 2.52	Active	Active	Active	730	Active	Stable	1080	7960	Active
C[C@@H](Cn1ccc(-c2ccc(C#N)c(Cl)c2)n1)Nc1ncnc2nc[nH]c12	Active	inactive	24.5 (≈ 9.27 µg/mL)	Active	Active	Active	640	Active	Stable	960	14100	Active
